pEC50: −log10 of the molar value. ≈ marks a conversion by molar mass, not a printed value. Calls of active or inactive are those of the source. The calls are words filed in the database; no cut-off is given here.
Tests used:
Staphylococcus aureus [1] = test: Antibacterial activity against methicillin-susceptible Staphylococcus aureus clinical isolate 256/08 after 18 hrs by twofold serial agar dilution technique; format: functional; conditions: clinical isolate 256/08, 18 h
How it was run: (§1)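 Clinical isolates came from patients in Warsaw Medical University Hospitals and were classed as methicillin-susceptible or -resistant. MIC was determined by twofold serial agar dilution on Mueller–Hinton II agar (CLSI), 3.125–400 µg/mL in agar, with compounds in methanol or DMSO. Inoculum was 10^4 CFU/mL and plates were read after 18 h at 35 °C.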

[2] = test system: Staphylococcus epidermidis; test: Antibacterial activity against methicillin-resistant Staphylococcus epidermidis clinical isolate 343/09 after 18 hrs by twofold serial agar dilution technique; format: functional; conditions: clinical isolate 343/09, 18 h; how it was run: as §1
[3] = test system: Human immunodeficiency virus 1; test: Antiviral activity against HIV1 infected in human MT4 cells assessed as virus-induced cytopathogenicity after 4 days by MTT assay; format: functional, organism-based; conditions: Human immunodeficiency virus 1, MT4, 96 h
Staphylococcus aureus [4] = test: Antibacterial activity against Staphylococcus aureus ATCC 25923 at 400 ug/disc after 18 hrs by disc diffusion method; format: functional; conditions: ATCC 25923, 18 h, read-out: DIZ
How it was run: (§2)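 Disc diffusion per CLSI on Mueller–Hinton II agar; 9 mm paper discs loaded from methanol or DMSO solutions to 400 µg per disc, dried; growth inhibition zone diameter read after 18 h at 35 °C.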

Enterococcus hirae = test: Antibacterial activity against Enterococcus hirae ATCC 10541 after 18 hrs by twofold serial agar dilution technique; format: functional; conditions: ATCC 10541, 18 h
Staphylococcus aureus [5] = test: Antibacterial activity against Staphylococcus aureus NCTC 4163 at 400 ug/disc after 18 hrs by disc diffusion method; format: functional; conditions: NCTC 4163, 18 h, read-out: DIZ; how it was run: as §2
Staphylococcus aureus [6] = test: Antibacterial activity against methicillin-susceptible Staphylococcus aureus clinical isolate 338/08 after 18 hrs by twofold serial agar dilution technique; format: functional; conditions: clinical isolate 338/08, 18 h; how it was run: as §1
[7] = Cytotoxicity against human MT4 cells after 96 hrs by MTT assay; format: cell-based
Bacillus cereus [8] = test: Antibacterial activity against Bacillus cereus ATCC 11778 after 18 hrs by twofold serial agar dilution technique; format: functional; conditions: ATCC 11778, 18 h
Staphylococcus aureus [9] = test: Antibacterial activity against methicillin-resistant Staphylococcus aureus clinical isolate 307/08 after 18 hrs by twofold serial agar dilution technique; format: functional; conditions: clinical isolate 307/08, 18 h; how it was run: as §1
Staphylococcus aureus [10] = test: Antibacterial activity against methicillin-susceptible Staphylococcus aureus clinical isolate 269/08 after 18 hrs by twofold serial agar dilution technique; format: functional; conditions: clinical isolate 269/08, 18 h; how it was run: as §1
Staphylococcus aureus [11] = test: Antibacterial activity against methicillin-resistant Staphylococcus aureus clinical isolate 329/08 after 18 hrs by twofold serial agar dilution technique; format: functional; conditions: clinical isolate 329/08, 18 h; how it was run: as §1
[12] = test system: Staphylococcus epidermidis; test: Antibacterial activity against Staphylococcus epidermidis ATCC 12228 after 18 hrs by twofold serial agar dilution technique; format: functional; conditions: ATCC 12228, 18 h
How it was run: (§3)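 Twofold serial agar dilution on Mueller–Hinton II agar, following CLSI guidelines. Compounds were dissolved in methanol or DMSO and tested at final agar concentrations of 3.125–400 µg/mL. Final inoculum was 10^4 CFU/mL.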

[13] = test system: Staphylococcus epidermidis; test: Antibacterial activity against Staphylococcus epidermidis ATCC 12228 at 400 ug/disc after 18 hrs by disc diffusion method; format: functional; conditions: for zone of inhibition at 400 µg/disc: ATCC 12228, 18 h, read-out: DIZ; how it was run: as §2
Bacillus cereus [14] = test: Antibacterial activity against Bacillus cereus ATCC 11778 at 400 ug/disc after 18 hrs by disc diffusion method; format: functional; conditions: ATCC 11778, 18 h, read-out: DIZ; how it was run: as §2
Staphylococcus aureus [15] = test: Antibacterial activity against methicillin-resistant Staphylococcus aureus clinical isolate 309/08 after 18 hrs by twofold serial agar dilution technique; format: functional; conditions: clinical isolate 309/08, 18 h; how it was run: as §1
Staphylococcus aureus [16] = test: Antibacterial activity against methicillin-susceptible Staphylococcus aureus clinical isolate 268/08 after 18 hrs by twofold serial agar dilution technique; format: functional; conditions: clinical isolate 268/08, 18 h; how it was run: as §1
Pseudomonas aeruginosa = test: Antibacterial activity against Pseudomonas aeruginosa ATCC 27853 at 400 ug/disc after 18 hrs by disc diffusion method; format: functional, organism-based; how it was run: as §2
Staphylococcus aureus [17] = test: Antibacterial activity against methicillin-resistant Staphylococcus aureus clinical isolate 306/08 after 18 hrs by twofold serial agar dilution technique; format: functional; conditions: clinical isolate 306/08, 18 h; how it was run: as §1
Staphylococcus aureus [18] = test: Antibacterial activity against methicillin-resistant Staphylococcus aureus clinical isolate 356/09 after 18 hrs by twofold serial agar dilution technique; format: functional; conditions: clinical isolate 356/09, 18 h; how it was run: as §1
Staphylococcus aureus [19] = test: Antibacterial activity against Staphylococcus aureus ATCC 25923 after 18 hrs by twofold serial agar dilution technique; format: functional; conditions: ATCC 25923, 18 h; how it was run: as §3
Micrococcus luteus = test: Antibacterial activity against Micrococcus luteus ATCC 9341 after 18 hrs by twofold serial agar dilution technique; format: functional; conditions: ATCC 9341, 18 h
Staphylococcus aureus [20] = test: Antibacterial activity against Staphylococcus aureus ATCC 29213 at 400 ug/disc after 18 hrs by disc diffusion method; format: functional; conditions: ATCC 29213, 18 h, read-out: DIZ; how it was run: as §2
Staphylococcus aureus [21] = test: Antibacterial activity against methicillin-resistant Staphylococcus aureus clinical isolate 376/09 after 18 hrs by twofold serial agar dilution technique; format: functional; conditions: clinical isolate 376/09, 18 h; how it was run: as §1
Staphylococcus aureus [22] = test: Antibacterial activity against Staphylococcus aureus ATCC 6538 at 400 ug/disc after 18 hrs by disc diffusion method; format: functional; conditions: ATCC 6538, 18 h, read-out: DIZ; how it was run: as §2
Staphylococcus aureus [23] = test: Antibacterial activity against methicillin-susceptible Staphylococcus aureus clinical isolate 369/09 after 18 hrs by twofold serial agar dilution technique; format: functional; conditions: clinical isolate 369/09, 18 h; how it was run: as §1
Candida albicans = test: Antifungal activity against Candida albicans ATCC 10231 at 400 ug/disc after 18 hrs by disc diffusion method; format: functional, organism-based
How it was run: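 Yeasts tested by disc diffusion (CLSI) on RPMI agar with 2% glucose; 9 mm paper discs bearing 400 µg compound from methanol or DMSO solution; inhibition zone diameter read after 18 h at 35 °C.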

SMILES | MIC (Staphylococcus aureus [1]) [µg/mL] | MIC [2] [µg/mL] | pEC50 [3] | zone of inhibition at 400 µg/disc (Staphylococcus aureus [4]) [mm] | MIC (Enterococcus hirae) [µg/mL] | zone of inhibition at 400 µg/disc (Staphylococcus aureus [5]) [mm] | MIC (Staphylococcus aureus [6]) [µg/mL] | CC50 at 96 h [7] [µM] | MIC (Bacillus cereus [8]) [µg/mL] | MIC (Staphylococcus aureus [9]) [µg/mL] | MIC (Staphylococcus aureus [10]) [µg/mL] | MIC (Staphylococcus aureus [11]) [µg/mL] | MIC [12] [µg/mL] | zone of inhibition at 400 µg/disc (Bacillus cereus [14]) [mm] | MIC (Staphylococcus aureus [15]) [µg/mL] | MIC (Staphylococcus aureus [16]) [µg/mL] | diameter of the inhibition zone (DIZ) (Pseudomonas aeruginosa) | MIC (Staphylococcus aureus [17]) [µg/mL] | MIC (Staphylococcus aureus [18]) [µg/mL] | MIC (Staphylococcus aureus [19]) [µg/mL] | also measured
S=C(Nc1nc[nH]n1)Nc1ccccc1Br | 50 (≈ 168 µM) | 50 (≈ 168 µM) | < 4.00 | 13 | 400 (≈ 1340 µM) | 11 | 50 (≈ 168 µM) | > 100 | 25 (≈ 83.8 µM) | 50 (≈ 168 µM) | 50 (≈ 168 µM) | 50 (≈ 168 µM) | 25 (≈ 83.8 µM) | 12 | 50 (≈ 168 µM) | 50 (≈ 168 µM) | inactive | 50 (≈ 168 µM) | 50 (≈ 168 µM) | 50 (≈ 168 µM) | zone of inhibition at 400 µg/disc [13]: 12 mm; MIC (Micrococcus luteus): 6.25 µg/mL (≈ 21 µM); zone of inhibition at 400 µg/disc (Staphylococcus aureus [20]): 12 mm; MIC (Staphylococcus aureus [21]): 50 µg/mL (≈ 168 µM); zone of inhibition at 400 µg/disc (Staphylococcus aureus [22]): 12 mm; MIC (Staphylococcus aureus [23]): 50 µg/mL (≈ 168 µM); diameter of the inhibition zone (DIZ) (Candida albicans): inactive
S=C(Nc1ccc(Cl)cc1)Nc1nc[nH]n1 | 25 (≈ 98.5 µM) | 25 (≈ 98.5 µM) | < 4.33 | 23 | 200 (≈ 788 µM) | 23 | 25 (≈ 98.5 µM) | 47 | 12.5 (≈ 49.3 µM) | 25 (≈ 98.5 µM) | 25 (≈ 98.5 µM) | 25 (≈ 98.5 µM) | 25 (≈ 98.5 µM) | 16 | 25 (≈ 98.5 µM) | 25 (≈ 98.5 µM) | inactive | 25 (≈ 98.5 µM) | 25 (≈ 98.5 µM) | 25 (≈ 98.5 µM) | zone of inhibition at 400 µg/disc [13]: 20 mm; MIC (Micrococcus luteus): 25 µg/mL (≈ 98.5 µM); zone of inhibition at 400 µg/disc (Staphylococcus aureus [20]): 17 mm; MIC (Staphylococcus aureus [21]): 25 µg/mL (≈ 98.5 µM); zone of inhibition at 400 µg/disc (Staphylococcus aureus [22]): 15 mm; MIC (Staphylococcus aureus [23]): 25 µg/mL (≈ 98.5 µM); diameter of the inhibition zone (DIZ) (Candida albicans): inactive
Fc1ccc(NC(=S)Nc2nc[nH]n2)cc1 | 50 (≈ 211 µM) | 50 (≈ 211 µM) | < 4.00 | 18 | 400 (≈ 1690 µM) | 14 | 50 (≈ 211 µM) | > 100 | 6.25 (≈ 26.3 µM) | 50 (≈ 211 µM) | 50 (≈ 211 µM) | 50 (≈ 211 µM) | 25 (≈ 105 µM) | 16 | 50 (≈ 211 µM) | 100 (≈ 421 µM) | inactive | 50 (≈ 211 µM) | 50 (≈ 211 µM) | 50 (≈ 211 µM) | zone of inhibition at 400 µg/disc [13]: 16 mm; MIC (Micrococcus luteus): 6.25 µg/mL (≈ 26.3 µM); zone of inhibition at 400 µg/disc (Staphylococcus aureus [20]): 11 mm; MIC (Staphylococcus aureus [21]): 50 µg/mL (≈ 211 µM); zone of inhibition at 400 µg/disc (Staphylococcus aureus [22]): 14 mm; MIC (Staphylococcus aureus [23]): 50 µg/mL (≈ 211 µM); diameter of the inhibition zone (DIZ) (Candida albicans): inactive
S=C(Nc1ccc(I)cc1)Nc1nc[nH]n1 | 25 (≈ 72.4 µM) | 50 (≈ 145 µM) | < 4.34 | 13 | 400 (≈ 1160 µM) | 12 | 50 (≈ 145 µM) | 46 | 12.5 (≈ 36.2 µM) | 50 (≈ 145 µM) | 25 (≈ 72.4 µM) | 25 (≈ 72.4 µM) | 25 (≈ 72.4 µM) | 13 | 25 (≈ 72.4 µM) | 25 (≈ 72.4 µM) | inactive | 50 (≈ 145 µM) | 50 (≈ 145 µM) | 25 (≈ 72.4 µM) | diameter of the inhibition zone (DIZ) [13]: inactive; MIC (Micrococcus luteus): 12.5 µg/mL (≈ 36.2 µM); zone of inhibition at 400 µg/disc (Staphylococcus aureus [20]): 13 mm; MIC (Staphylococcus aureus [21]): 50 µg/mL (≈ 145 µM); zone of inhibition at 400 µg/disc (Staphylococcus aureus [22]): 12 mm; MIC (Staphylococcus aureus [23]): 50 µg/mL (≈ 145 µM); diameter of the inhibition zone (DIZ) (Candida albicans): inactive
